In the RNAGym collection of RNA variant scans (doi:10.1126/science.aae0568):
Variants at the floor of the assay were thinned out.

B1: tRNA (parent)
chain: GUUCCGUUGGCGUAAUGGUAACGCGUCUCCCUCCUAAGGAGAAGACUGCGGGUUCGAGUCCCGUACGGAACG

Variants of: B1
Experiment: yeast fitness relative to wild type (ratio to wild type); higher = fitter; tRNA-Arg(CCU), competitive growth, 37 C, YPD
How it was run: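 Variants of the tRNA-Arg(CCU) gene, chemically synthesised with a 3% per-site mutation rate at 69 sites, were placed at the native genomic locus in Saccharomyces cerevisiae. The pooled strains were competed in YPD at 37°C for 24 hours in six parallel replicates. Gene amplicons from the start population and from each end population were read by 100-nucleotide paired-end sequencing. Darwinian fitness relative to wild type came from changes in genotype frequencies; genotypes needed ≥ 100 starting reads, and estimates < 0.5 were set to 0.5.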

Variant	yeast fitness
C11G A21U C24G G51A	≤ 0.5
C11A U16C U32G C49G C62U	≤ 0.5
C11G A14U G17A C61G C62G	≤ 0.5
C11A U16C G18C A45C U59A	≤ 0.5
C11G C24U A42U A43U C66U	≤ 0.5
C11A U19A C55A C61U	0.605
C11A U19G A36G U53C U54C A69C	≤ 0.5
C11G A45U C61G	≤ 0.5
C11A U53G	0.577
C11G A20U C24A G25C A43U	≤ 0.5
C11G A40G C61A	0.605
C11G A15G U28G C29U C33G C46G A57C	≤ 0.5
C11G A15C U47G	≤ 0.5
C11G C27A G38A A65C	0.557
C11G A37G G52C A70U	0.57
C11G A20C A42C A57U	≤ 0.5
C11A U16C G18C A45C A57C G68A	≤ 0.5
C11G A42C G68C	≤ 0.5
C11G A15U C22U A42G C66U	≤ 0.5
C11G A15C C24G C46A C66U	≤ 0.5
C11G A42U A43C C55A C66U	≤ 0.5

Variant	yeast fitness
C11G A15C C29U G41C G52A	≤ 0.5
C11G A37C G51A G67A	≤ 0.5
C11A G51A U53A	≤ 0.5
C11G A36C A43U	≤ 0.5
C11G C27U A43C C61G	≤ 0.5
C11G C22G C27G C49U C62U	≤ 0.5
C11G A21U C55U	≤ 0.5
C11G A65U A69U	0.625
C11A U19C	0.706
C11G A14U A21U A69U	≤ 0.5
C11G C24A U28G G63A	0.586
C11A U13A A20G G68C A69C	0.626
C11G A15G C33G A37G	≤ 0.5
C11G A15G	0.596
C11G A21G G23C C30A	0.733
C11A U32A C33U U47A	≤ 0.5
C11A U16C G18C A45C A57C G68C A69G	≤ 0.5
C11A G67C	0.574
C11A G67A	0.555
C11G A20C	0.615
C11G A20U	0.692

Variant	yeast fitness
C11G A43C C46G	0.514
C11A U13C C27A C60G A65G	≤ 0.5
C11G C22U	0.653
C11G C22G	0.675
C11G C22A	0.608
C11G A37C A42G	≤ 0.5
C11A U32A C33U C66A	≤ 0.5
C11G C27A	0.715
C11G C27U	0.706
C11G A36G G67U A69C	≤ 0.5
C11G C27U C33G A65C	≤ 0.5
C11G A37C	0.606
C11G A15C C34U U47C G48A C55U	≤ 0.5
C11A U59G G63C	≤ 0.5
C11G A15C C34U G48A C55U	0.759
C11G A37U C55U A57C	≤ 0.5
C11A U13G C27G	≤ 0.5
C11A G25C C29U C49U	≤ 0.5
C11G C24U G25A A42G	≤ 0.5
C11G A14U G17A A36G G41A	0.582
C11G C24G	≤ 0.5

Variant	yeast fitness
C11G C24U	0.583
C11A G41A G56A C62A	≤ 0.5
C11G A65U	0.656
C11G A65C	0.594
C11G A65G	0.696
C11G A20C A45G A70U	≤ 0.5
C11A U19G C49A	≤ 0.5
C11G C27G C30G A70C	0.689
C11G A21U U26C U53G	0.696
C11G A14U A42U	0.638
C11G A20G C62A	≤ 0.5
C11G A36C G56A A65G	≤ 0.5
C11G A20C C24U A36C U47A C66U	≤ 0.5
C11G A36U	≤ 0.5
C11G A36G	0.692
C11A G18C C27A G48A U54C	0.76
C11G A20U C30G C49G U53G	0.571
C11A G56C	≤ 0.5
C11A G56A	0.739
C11G A37C C66G G68U	≤ 0.5
